For 17 compounds, IC50 and Ratio results are on record in ChEMBL document CHEMBL1125425, “Synthesis and muscarinic activities of quinuclidin-3-yltriazole and -tetrazole derivatives” (J Med Chem, 1992).

For assay [1], the target named is Muscarinic acetylcholine receptor. In words: Compound was tested in vitro for its binding affinity to muscarinic acetylcholine receptor from rat cortical homogenates using [3H]OXO-M as radioligand. In a few lines: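 Hooded Lister rat cerebral cortex washed membranes in 50 mM Tris pH 7.7 plus 2 mM MgCl2; 2 nM [3H]oxotremorine-M; nonspecific binding with 10 μM oxotremorine; 37 °C for 30 min; filtration on filters presoaked in 0.05% polyethylenimine, scintillation counting. IC50 is the geometric mean of at least two separate experiments, seven concentrations each.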

Assay [2] shares this target. In words: Compound was tested in vitro for its binding affinity to muscarinic acetylcholine receptor from rat cortical homogenates using [3H]QNB as radioligand.
In assay [3] the target is Muscarinic acetylcholine receptor (Rattus norvegicus) (UniProt P08482+P08483+P08485+P08911+P10980). Description: Ratio of IC50(QNB) to IC50(OXO-M) was determined. In kind it is protein assay.
Assay [4] deals with Muscarinic acetylcholine receptor. Description: In vitro inhibition of [3H]OXO-M binding to Muscarinic receptor from rat cortical homogenates.
For assay [5] the target is unchanged. Description: In vitro inhibition of [3H]QNB binding to Muscarinic receptor from rat cortical homogenates.

What is called IC50 is the concentration that gives 50% inhibition. With `c1nnnn1C1CN2CCC1CC2` (centres undefined), the IC50 turned out to be 2.3 µM in assay [1] and 115 µM in assay [2]. Further, in assay [3], the Ratio stood at 49.

As for `Cc1cn(C2CN3CCC2CC3)nn1` (centres undefined), the IC50 in assay [4] is 5 µM; in assay [5] it was 20 µM.

Consider `c1ncn(C2CN3CCC2CC3)n1` (centres undefined), for which the IC50 was 0.43 µM in assay [1] and 28 µM in assay [2]. The Ratio in assay [3] came to 65.

As to `c1nncn1C1CN2CCC1CC2` (centres undefined), the IC50 came to 40 µM in assay [4] and 165 µM in assay [5].

As to `c1nnn(C2CN3CCC2CC3)n1` (centres undefined), the IC50 in assay [4] was 0.24 µM; in assay [5], 16 µM.

Regarding `Cn1nnc(C2CN3CCC2CC3)n1` (centres undefined), the IC50 in assay [4] was 0.14 µM; in assay [5], 5.1 µM.

Consider `Cn1ncc(C2CN3CCC2CC3)n1` (centres undefined), for which the figures for the IC50 in assay [4] and in assay [5] were 0.048 µM and 4.5 µM, respectively.

Consider `O=C1CCCN1CC#CCN1CCCC1` [OXOTREMORINE], for which the IC50 in assay [4] is 0.017 µM; in assay [5], 3.3 µM.

On to `C[N+](C)(C)CC#CCN1CCCC1=O.[I-]` [OXOTREMORINE METHIODIDE], for which the IC50 in assay [1] turned out to be 0.013 µM; in assay [2], 23 µM. For the same compound, the Ratio in assay [3] was found to be 1820.

Regarding `Cn1nncc1C1CN2CCC1CC2` (centres undefined), the figures for the IC50 in assay [4] and in assay [5] were 0.93 µM and 29 µM, respectively.

Turning to `Cc1cnnn1C1CN2CCC1CC2` (centres undefined), the IC50 came to 6.7 µM in assay [1] and 33 µM in assay [2]. Besides, the Ratio in assay [3] was 4.9.

As for `Cn1nnnc1C1CN2CCC1CC2` (centres undefined), the IC50 in assay [4] is 6.5 µM; in assay [5], 60 µM.

On to `Cn1cc(C2CN3CCC2CC3)nn1` (centres undefined), for which the IC50 in assay [4] was 4.6 µM; in assay [5] it was 53 µM.

Take `Cn1cnc(C2CN3CCC2CC3)n1` (centres undefined): the concentration for half-maximal inhibition (IC50) in assay [4] amounted to 3.4 µM; in assay [5] it was 30 µM.

As for `Cc1cnn(C2CN3CCC2CC3)n1` (centres undefined), the IC50 in assay [4] worked out at 0.17 µM; in assay [5], 1.6 µM.

With `Cc1nnn(C2CN3CCC2CC3)n1` (centres undefined), the IC50 came to 0.03 µM in assay [1] and 2.8 µM in assay [2]. In addition, in assay [3], the Ratio amounted to 92.

Turning to `Cc1ncn(C2CN3CCC2CC3)n1` (centres undefined), the IC50 came out at 0.075 µM in assay [4] and 4.5 µM in assay [5].
